Consider 19 molecules from ChEMBL document CHEMBL3286159, “Design, synthesis and molecular docking of amide and urea derivatives as Escherichia coli PDHc-E1 inhibitors” (Bioorg Med Chem, 2014).

Each structure is given as a SMILES string.

This assay is described as follows: Inhibition of purified Escherichia coli PDHc-E1 using sodium pyruvate as substrate assessed as reduction of 2,6-DichloroPhenolindophenol after 3 mins by spectrophotometry. The gist of the method:
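E. coli PDHc-E1 expressed as MBP fusion from pMal-C2X in E. coli TB1 (IPTG 0.5 mM, 7 h, 25 °C) and purified by MBP affinity. Mix of 50 mM K3PO4 pH 7.2, 2.0 mM pyruvate, 0.8 mM 2,6-DCPIP, 7.1 µM enzyme and inhibitor preincubated 3 min at 37 °C. ThDP (0–200 µM) added to start. DCPIP reduction read at 600 nm. Initial rates fit to Hill equation for IC50.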
As a reminder, the IC50 is the concentration at which inhibition is half-maximal. On to `Cc1ncc(CNC(=O)COc2ccc(F)cc2Cl)c(N)n1`, for which the IC50 was determined as 7.6 µM.
The figure for `COc1ccc(OCNC(=O)NCc2cnc(C)nc2N)cc1` is 6.3 µM.
The figure for `Cc1ncc(CNC(=O)COc2ccc(Cl)cc2)c(N)n1` is 13 µM; for `Cc1ccc(OCC(=O)NCc2cnc(C)nc2N)cc1` it is 21.6 µM; for `Cc1ncc(CNC(=O)COc2ccc(Br)cc2)c(N)n1` it is 11.1 µM.
The figure for `Cc1ncc(CNC(=O)COc2ccccc2Cl)c(N)n1` is 16.6 µM; for `Cc1ncc(CNC(=O)NCOc2ccccc2)c(N)n1` it is 12.9 µM; for `Cc1ncc(CNC(=O)COc2ccccc2)c(N)n1` it is 45.4 µM.
`Cc1ncc(CNC(=O)NCOc2ccc(F)cc2)c(N)n1`: the IC50 came out at 10.3 µM.
For `Cc1ncc(CNC(=O)COc2ccc([N+](=O)[O-])cc2Cl)c(N)n1`, the IC50 amounted to 4.9 µM.
For `Cc1ncc(CNC(=O)COc2ccccc2Br)c(N)n1`, the IC50 was 60.8 µM.
The figure for `Cc1ncc(CNC(=O)COc2ccc(Cl)cc2C)c(N)n1` is 21.9 µM.
The figure for `Cc1ncc(CNC(=O)COc2ccc(F)cc2)c(N)n1` is 17.4 µM; for `Cc1ncc(CNC(=O)NCOc2ccc(Cl)cc2)c(N)n1` it is 3.67 µM; for `Cc1ccc(OCNC(=O)NCc2cnc(C)nc2N)cc1` it is 9.23 µM.
Regarding `COc1ccc(OCC(=O)NCc2cnc(C)nc2N)cc1`, the IC50 came to 16.8 µM.
For `Cc1ncc(CNC(=O)COc2ccc([N+](=O)[O-])cc2)c(N)n1`, the half-maximal inhibitory concentration (IC50) turned out to be 3.58 µM.
For `Cc1ncc(CNC(=O)COc2ccc(C#N)cc2)c(N)n1` the value was 13.4 µM; for `Cc1ncc(CNC(=O)COc2ccc(Cl)cc2Cl)c(N)n1`, 9.45 µM.
